Measured values taken from ChEMBL document CHEMBL3797027, “Potent anti-proliferative actions of a non-diuretic glucosamine derivative of ethacrynic acid” (Bioorg Med Chem Lett, 2016).
The source made the active and inactive calls. The calls are words filed in the database; no cut-off is given here.

What was measured:
MDA-MB-231 = assay: Induction of ROS generation in human MDA-MB-231 cells at 20 and 40 uM incubated for 3 hrs by DCFDA staining based fluorescence microscopy; assay type: functional, cell-based
Procedure, shortened: (§1)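 After 3 h exposure at different concentrations, DCFH-DA fluorescence was imaged by fluorescence microscopy. H2O2 (25 µM) served as positive control. In some wells, cells were pretreated with 3 mM N-acetylcysteine before compound addition.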

[1] = Potency index, ratio of IC50 for ethacrynic acid to IC50 for test compound for cytotoxic activity against human HT1080 cells assessed as inhibition of cell proliferation incubated for 72 hrs by MTT assay; assay type: functional, HT-1080
Procedure, shortened: (§2)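 Index is the reference IC50 divided by the test IC50. Both IC50s were taken from MTT cell survival curves, each as mean ± SD of three independent experiments.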

[2] = Potency index, ratio of IC50 for ethacrynic acid to IC50 for test compound for cytotoxic activity against human HCT116 cells assessed as inhibition of cell proliferation incubated for 72 hrs by MTT assay; assay type: functional, HCT-116; procedure, shortened: as §2
NCI-H1299 = assay: Induction of ROS generation in human H1299 cells at 20 and 40 uM incubated for 3 hrs by DCFDA staining based fluorescence microscopy; assay type: functional, cell-based; procedure, shortened: as §1
[3] = Cytotoxic activity against human GBM10 cells assessed as inhibition of cell proliferation incubated for 72 hrs by MTT assay; assay type: functional, cell-based; settings: GBM10, 72 h
Procedure, shortened: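 MTT cell survival assay. IC50 is the concentration that inhibits tumour cell proliferation by 50%, read from cell survival curves. Values are given as mean ± SD of three independent experiments.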

## C=C(CC)C(=O)c1ccc(OCC(=O)N[C@@H]2[C@@H](O)[C@H](O)[C@@H](CO)O[C@H]2O)c(Cl)c1Cl
MDA-MB-231
  Activity: Active
[1]
  Ratio IC50: 3
[2]
  Ratio IC50: 3
NCI-H1299
  Activity: Active
[3]
  IC50: 15.2 µM
